Source: article PMC2806602 (The Journal of neuroscience : the official journal of the …, 2009)
Where a chain is given by its changes, count along the chain named.

Columns and labels:
GluRδ2^Wt = target: T1, GluRδ2^Wt (Rattus norvegicus, UniProt Q63226); assay: Two-electrode voltage-clamp recordings in Xenopus oocytes expressing GluRδ2^Wt; assay type: cell-based; conditions: 0.5 mM Ba^2+ exchanged with 0.5 mM of the divalent cation
T1 sequence (Q63226 24-1007): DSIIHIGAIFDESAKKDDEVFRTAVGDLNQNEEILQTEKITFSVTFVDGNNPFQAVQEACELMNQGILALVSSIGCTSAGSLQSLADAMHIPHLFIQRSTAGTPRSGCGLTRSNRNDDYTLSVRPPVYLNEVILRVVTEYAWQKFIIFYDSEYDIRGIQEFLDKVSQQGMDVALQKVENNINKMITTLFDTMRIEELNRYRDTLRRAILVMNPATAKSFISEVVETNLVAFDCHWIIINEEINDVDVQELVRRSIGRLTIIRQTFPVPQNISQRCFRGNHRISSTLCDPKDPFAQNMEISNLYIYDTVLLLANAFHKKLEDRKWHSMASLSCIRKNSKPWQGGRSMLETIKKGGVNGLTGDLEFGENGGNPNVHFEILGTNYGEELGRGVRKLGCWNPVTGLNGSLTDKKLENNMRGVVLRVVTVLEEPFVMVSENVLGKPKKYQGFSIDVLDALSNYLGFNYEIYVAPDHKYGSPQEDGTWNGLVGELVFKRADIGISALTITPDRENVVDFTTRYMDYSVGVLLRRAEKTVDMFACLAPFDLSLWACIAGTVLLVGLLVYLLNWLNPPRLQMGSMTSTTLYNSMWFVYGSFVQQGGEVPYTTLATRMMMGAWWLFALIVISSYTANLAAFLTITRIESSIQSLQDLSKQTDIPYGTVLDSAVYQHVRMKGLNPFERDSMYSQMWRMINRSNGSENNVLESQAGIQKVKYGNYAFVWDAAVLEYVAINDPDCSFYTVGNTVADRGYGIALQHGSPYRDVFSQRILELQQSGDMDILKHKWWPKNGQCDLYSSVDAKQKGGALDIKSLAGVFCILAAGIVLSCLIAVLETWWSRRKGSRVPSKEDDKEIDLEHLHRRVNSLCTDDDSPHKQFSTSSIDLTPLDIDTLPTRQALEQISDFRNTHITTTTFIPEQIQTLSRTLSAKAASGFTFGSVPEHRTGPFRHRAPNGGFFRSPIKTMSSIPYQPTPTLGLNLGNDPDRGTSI
Outline: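 Oocytes injected with wild-type receptor cRNA the day after excision and collagenase treatment. Two-electrode voltage clamp at −40 mV and 23°C, 24–72 h post-injection. Bath: 90 mM NaCl, 3 mM KCl, 0.5 mM BaCl2, 10 mM HEPES, pH 7.6. Ba2+ was replaced by 0.5 mM Mg2+, Zn2+, Mn2+, Sr2+ or Ca2+, or Ca2+ was raised stepwise. Choline or NMDG chloride kept osmolarity and Cl− constant. Baseline was current without Ca2+.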

GluRδ2^Lc = target: T2, GluRδ2^Lc (Rattus norvegicus, UniProt Q63226, A654T); assay type: cell-based; conditions: for spontaneously active current relative to baseline with Ba^2+: 0.5 mM Ba^2+ exchanged with 0.5 mM of the divalent cation
T2 sequence (Q63226 24-1007 A654T): T1 sequence (Q63226 24-1007) with A631T

Compound	effect of divalent cation on currents at GluRδ2^Wt (GluRδ2^Wt)	spontaneously active current relative to baseline with Ba^2+ (GluRδ2^Lc)	modulation of GluRδ2^Lc currents by extracellular Na^+ (GluRδ2^Lc; current-voltage relationship at 0, 30, 60, 90 mM Na^+, -60 to +30 mV)
[Mn+2] [Mn^2+]	no changes were observed	2.66 ± 0.13	
[Na+] [Na^+]			does not modulate GluRδ2
[Mg+2] [Mg^2+]		1.06 ± 0.01	

More lines, now with the values ahead:

effect of divalent cation on currents at GluRδ2^Wt (GluRδ2^Wt)	spontaneously active current relative to baseline with Ba^2+ (GluRδ2^Lc)	modulation of GluRδ2^Lc currents by extracellular Na^+ (GluRδ2^Lc; current-voltage relationship at 0, 30, 60, 90 mM Na^+, -60 to +30 mV)	Compound
no changes were observed	1.33 ± 0.02		[Zn+2] [Zn^2+]
no changes were observed	1.33 ± 0.05		[Sr+2] [Sr^2+]
